In brackets after ≈: the same amount, converted by molar mass. Activity calls are given as the source filed them. The rule behind the calls is not given here. Residues, ends and D or L forms follow the SMILES beside them.
How the values were obtained:
[1] = test system: Enterococcus faecalis; assay: Induction of aggregation of Enterococcus faecalis JH2SS harboring pMG2200 at 100 ng/ml; format: functional, organism-based
How it was run: (§1)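 Donor E. faecalis JH2SS carrying the plasmid, exposed 2 h to synthetic pheromone (cAD1, cPD1, cCF10, cOB1 or cAM373 at 100 ng/ml) or to FA2-2 culture filtrate. Aggregation (clumping) of cells scored visually afterwards. A short 10-min mating with FA2-2 followed induction.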

[2] = test system: Enterococcus faecalis; assay: Induction of aggregation of Enterococcus faecalis JH2SS harboring pMG2201 at 100 ng/ml; format: functional, organism-based; how it was run: as §1
[3] = test system: Enterococcus faecalis; assay: Antimicrobial activity against Enterococcus faecalis NKH1 harboring pMG2200-like plasmid after 24 hrs by agar dilution method; format: functional; conditions: NKH1, 24 h
How it was run: (§2)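 Agar dilution MICs on clinical E. faecalis isolates. Overnight Mueller-Hinton broth culture diluted 100-fold; ~5 × 10^5 cells inoculated onto Mueller-Hinton medium holding a concentration series of each drug. Incubated at 37°C and read at 24 h. Testing and interpretation follow CLSI (NCCLS) standards, with E. faecium ATCC 9790 as control strain.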

[4] = test system: Enterococcus faecalis; assay: Antimicrobial activity against Enterococcus faecalis NKH16 harboring pMG2200-like plasmid after 24 hrs by agar dilution method; format: functional; conditions: NKH16, 24 h; how it was run: as §2
[5] = test system: Enterococcus faecalis; assay: Antimicrobial activity against Enterococcus faecalis NKH6 harboring pMG2200-like and pMG2201-like plasmids after 24 hrs by agar dilution method; format: functional; conditions: NKH6, 24 h; how it was run: as §2
[6] = test system: Enterococcus faecalis; assay: Antimicrobial activity against Enterococcus faecalis NKH9 harboring pMG2200-like and pMG2201-like plasmids after 24 hrs by agar dilution method; format: functional; conditions: NKH9, 24 h; how it was run: as §2
[7] = test system: Enterococcus faecalis; assay: Antimicrobial activity against Enterococcus faecalis NKH5 harboring pMG2200-like plasmid after 24 hrs by agar dilution method; format: functional; conditions: NKH5, 24 h; how it was run: as §2
[8] = test system: Enterococcus faecalis; assay: Antimicrobial activity against Enterococcus faecalis NKH12 harboring pMG2200-like and pMG2201-like plasmids after 24 hrs by agar dilution method; format: functional; conditions: NKH12, 24 h; how it was run: as §2
[9] = test system: Enterococcus faecalis; assay: Antimicrobial activity against Enterococcus faecalis NKH18 harboring pMG2200-like and pMG2201-like plasmids after 24 hrs by agar dilution method; format: functional; conditions: NKH18, 24 h; how it was run: as §2
[10] = test system: Enterococcus faecalis; assay: Antimicrobial activity against Enterococcus faecalis NKH8 harboring pMG2200-like and pMG2201-like plasmids after 24 hrs by agar dilution method; format: functional; conditions: NKH8, 24 h; how it was run: as §2
[11] = test system: Enterococcus faecalis; assay: Antimicrobial activity against Enterococcus faecalis NKH4 harboring pMG2200-like and pMG2201-like plasmids after 24 hrs by agar dilution method; format: functional; conditions: NKH4, 24 h; how it was run: as §2
[12] = test system: Enterococcus faecalis; assay: Antimicrobial activity against Enterococcus faecalis NKH11 harboring pMG2200-like plasmid after 24 hrs by agar dilution method; format: functional; conditions: NKH11, 24 h; how it was run: as §2
[13] = test system: Enterococcus faecalis; assay: Antimicrobial activity against Enterococcus faecalis NKH14 harboring pMG2200-like and pMG2201-like plasmids after 24 hrs by agar dilution method; format: functional; conditions: NKH14, 24 h; how it was run: as §2
[14] = test system: Enterococcus faecalis; assay: Antimicrobial activity against Enterococcus faecalis NKH15 harboring pMG2200-like and pMG2201-like plasmids after 24 hrs by agar dilution method; format: functional; conditions: NKH15, 24 h; how it was run: as §2
[15] = test system: Enterococcus faecalis; assay: Antimicrobial activity against Enterococcus faecalis NKH10 harboring pMG2200-like and pMG2201-like plasmids after 24 hrs by agar dilution method; format: functional; conditions: NKH10, 24 h; how it was run: as §2
[16] = test system: Enterococcus faecalis; assay: Antimicrobial activity against Enterococcus faecalis NKH7 harboring pMG2200-like plasmid after 24 hrs by agar dilution method; format: functional; conditions: NKH7, 24 h; how it was run: as §2
[17] = test system: Enterococcus faecalis; assay: Antimicrobial activity against Enterococcus faecalis NKH13 harboring pMG2200-like and pMG2201-like plasmids after 24 hrs by agar dilution method; format: functional; conditions: NKH13, 24 h; how it was run: as §2
[18] = test system: Enterococcus faecalis; assay: Antimicrobial activity against Enterococcus faecalis NKH3 harboring pMG2200-like and pMG2201-like plasmids after 24 hrs by agar dilution method; format: functional; conditions: NKH3, 24 h; how it was run: as §2
[19] = test system: Enterococcus faecalis; assay: Antimicrobial activity against Enterococcus faecalis NKH2 harboring pMG2200-like and pMG2201-like plasmids after 24 hrs by agar dilution method; format: functional; conditions: NKH2, 24 h; how it was run: as §2
[20] = test system: Enterococcus faecalis; assay: Antimicrobial activity against Enterococcus faecalis NKH17 harboring pMG2200-like plasmid after 24 hrs by agar dilution method; format: functional; conditions: NKH17, 24 h; how it was run: as §2

Compound: CC[C@H](C)[C@H](NC(=O)[C@H](C)N)C(=O)N[C@@H](Cc1ccccc1)C(=O)N[C@H](C(=O)N[C@@H](CC(C)C)C(=O)N[C@@H](C)C(=O)N[C@@H](CO)C(=O)O)[C@@H](C)CC (H-AIFILAS-OH)
- Activity [1]: inactive
- Activity [2]: inactive

Compound: O=C(O)c1cn(C2CC2)c2cc(N3CCNCC3)c(F)cc2c1=O [CIPROFLOXACIN]
- MIC [3]: 64 mg/L (≈ 193 µM)
- MIC [4]: 64 mg/L (≈ 193 µM)
- MIC [5]: 64 mg/L (≈ 193 µM)
- MIC [6]: 64 mg/L (≈ 193 µM)
- MIC [7]: 64 mg/L (≈ 193 µM)
- MIC [8]: 64 mg/L (≈ 193 µM)
- MIC [9]: 64 mg/L (≈ 193 µM)
- MIC [10]: 64 mg/L (≈ 193 µM)
- MIC [11]: 64 mg/L (≈ 193 µM)
- MIC [12]: 64 mg/L (≈ 193 µM)
- MIC [13]: 64 mg/L (≈ 193 µM)
- MIC [14]: 64 mg/L (≈ 193 µM)
- MIC [15]: 64 mg/L (≈ 193 µM)
- MIC [16]: 64 mg/L (≈ 193 µM)
- MIC [17]: 64 mg/L (≈ 193 µM)
- MIC [18]: 64 mg/L (≈ 193 µM)
- MIC [19]: 64 mg/L (≈ 193 µM)
- MIC [20]: 64 mg/L (≈ 193 µM)

Compound: CC1(C)S[C@@H]2[C@H](NC(=O)[C@H](N)c3ccccc3)C(=O)N2[C@H]1C(=O)O [AMPICILLIN]
- MIC [3]: 4 mg/L (≈ 11.4 µM)
- MIC [5]: 4 mg/L (≈ 11.4 µM)
- MIC [7]: 4 mg/L (≈ 11.4 µM)
- MIC [8]: 4 mg/L (≈ 11.4 µM)
- MIC [11]: 4 mg/L (≈ 11.4 µM)
- MIC [12]: 4 mg/L (≈ 11.4 µM)
- MIC [14]: 4 mg/L (≈ 11.4 µM)
- MIC [15]: 4 mg/L (≈ 11.4 µM)
- MIC [18]: 4 mg/L (≈ 11.4 µM)
- MIC [19]: 4 mg/L (≈ 11.4 µM)

Compound: CC[C@H]1OC(=O)[C@H](C)[C@@H](O[C@H]2C[C@@](C)(OC)[C@@H](O)[C@H](C)O2)[C@H](C)[C@@H](O[C@@H]2O[C@H](C)C[C@H](N(C)C)[C@H]2O)[C@](C)(O)C[C@@H](C)C(=O)[C@H](C)[C@@H](O)[C@]1(C)O [ERYTHROMYCIN]
- MIC [3]: 0.25 mg/L (≈ 0.341 µM)
- MIC [4]: 0.125 mg/L (≈ 0.17 µM)
- MIC [5]: > 1020 mg/L
- MIC [6]: > 1020 mg/L
- MIC [7]: 0.125 mg/L (≈ 0.17 µM)
- MIC [8]: > 1020 mg/L
- MIC [9]: > 1020 mg/L
- MIC [10]: > 1020 mg/L
- MIC [11]: > 1020 mg/L
- MIC [12]: 0.125 mg/L (≈ 0.17 µM)
- MIC [13]: > 1020 mg/L
- MIC [14]: > 1020 mg/L
- MIC [15]: > 1020 mg/L
- MIC [16]: 0.125 mg/L (≈ 0.17 µM)
- MIC [17]: > 1020 mg/L
- MIC [18]: > 1020 mg/L
- MIC [19]: > 1020 mg/L
- MIC [20]: 0.125 mg/L (≈ 0.17 µM)

Compound: CSCC[C@H](NC(=O)[C@@H](NC(=O)[C@H](CC(C)C)NC(=O)[C@@H](N)Cc1ccccc1)C(C)C)C(=O)N[C@@H](Cc1ccccc1)C(=O)N[C@@H](CC(C)C)C(=O)N[C@@H](CO)C(=O)NCC(=O)O (H-FLVMFLSG-OH)
- Activity [1]: inactive
- Activity [2]: inactive

Compound: CN[C@@H]1[C@H](O[C@H]2[C@H](O[C@H]3[C@H](O)[C@@H](O)[C@H](N=C(N)N)[C@@H](O)[C@@H]3N=C(N)N)O[C@@H](C)[C@]2(O)C=O)O[C@@H](CO)[C@H](O)[C@H]1O [STREPTOMYCIN]
- MIC [3]: 32 mg/L (≈ 55 µM)
- MIC [4]: 32 mg/L (≈ 55 µM)
- MIC [5]: 32 mg/L (≈ 55 µM)
- MIC [6]: 32 mg/L (≈ 55 µM)
- MIC [7]: 32 mg/L (≈ 55 µM)
- MIC [8]: 32 mg/L (≈ 55 µM)
- MIC [9]: 32 mg/L (≈ 55 µM)
- MIC [10]: 32 mg/L (≈ 55 µM)
- MIC [11]: 32 mg/L (≈ 55 µM)
- MIC [12]: 32 mg/L (≈ 55 µM)
- MIC [13]: 32 mg/L (≈ 55 µM)
- MIC [14]: 32 mg/L (≈ 55 µM)
- MIC [15]: 32 mg/L (≈ 55 µM)
- MIC [16]: 32 mg/L (≈ 55 µM)
- MIC [17]: 32 mg/L (≈ 55 µM)
- MIC [18]: 32 mg/L (≈ 55 µM)
- MIC [19]: 32 mg/L (≈ 55 µM)
- MIC [20]: 32 mg/L (≈ 55 µM)

Compound: O=C(N[C@H](CO)[C@H](O)c1ccc([N+](=O)[O-])cc1)C(Cl)Cl [CHLORAMPHENICOL]
- MIC [3]: 8 mg/L (≈ 24.8 µM)
- MIC [4]: 4 mg/L (≈ 12.4 µM)
- MIC [5]: 8 mg/L (≈ 24.8 µM)
- MIC [6]: 8 mg/L (≈ 24.8 µM)
- MIC [7]: 4 mg/L (≈ 12.4 µM)
- MIC [8]: 8 mg/L (≈ 24.8 µM)
- MIC [9]: 8 mg/L (≈ 24.8 µM)
- MIC [10]: 8 mg/L (≈ 24.8 µM)
- MIC [11]: 8 mg/L (≈ 24.8 µM)
- MIC [12]: 8 mg/L (≈ 24.8 µM)
- MIC [13]: 8 mg/L (≈ 24.8 µM)
- MIC [14]: 8 mg/L (≈ 24.8 µM)
- MIC [15]: 8 mg/L (≈ 24.8 µM)
- MIC [16]: 4 mg/L (≈ 12.4 µM)
- MIC [17]: 8 mg/L (≈ 24.8 µM)
- MIC [18]: 8 mg/L (≈ 24.8 µM)
- MIC [19]: 8 mg/L (≈ 24.8 µM)
- MIC [20]: 4 mg/L (≈ 12.4 µM)

— ChEMBL document CHEMBL1629622, “Isolation of VanB-type Enterococcus faecalis strains from nosocomial infections: first report of the isolation and identification of the pheromone-responsive plasmids pMG2200, Encoding VanB-type vancomycin resistance and a Bac41-type bacteriocin, and pMG2201, encoding erythromycin resistance and …” (2009)
